This note sets out measurements from PubChem BioAssay.

The source made the active and inactive calls.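 How the source made its calls, unless noted: active means NADPH fluorescence slope more negative than the mean of all samples by about 3 SD, 99.7% confidence; inactive means the rest.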

Assay [1] is described as follows: inhibitors of TNFa-induced NFkB p65 translocation, primary screen, imaging, HUVEC, MLSMR starter and 10KST1 sets (AID 438;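 active means inhibition above 20% together with a positive visual image hit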;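 further: compound added about 3h40 before a 20 min TNFalpha stimulation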;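 on inhibition: signal is the nuclear over cytoplasmic p65 intensity ratio per well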). The note with it: HUVEC TNFa-induced p65 nuclear translocation; cell count: measured here: nuclei count (cytotoxicity indicator), at 2.08 µM; inhibition: at 2 µM, stronger effect = higher value, 0% TNFa-plus-vehicle, 100% no-TNFa wells.
Assay [2] is described as follows: inhibitors of mutant huntingtin aggregation, primary screen, imaging, exon1htt(103Q)mCFP cells, high-content imaging (AID 483;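 active means visual image review flags a hit and inhibition of aggregation exceeds 20%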;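 further: compound exposure lasted 3 days before fixation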;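 on nuclei count: percent of the per-plate median nuclei count of sample wells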). The note with it: exon1htt(103Q)mCFP cell line, aggregate imaging, at 2 µM; inhibition of aggregation: stronger effect = higher value; nuclei count: measured here: cell count, toxicity.
Assay [3] in a line: inhibitors of E-selectin induction by TNFa, primary screen, imaging, HUVEC, immunofluorescence, MLSMR starter and 10KST1 sets (AID 487;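 active means visually confirmed hit in the image check and inhibition above 20%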;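 on inhibition: signal is fraction of cell area covered by stained E-selectin grains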;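 on nuclei count: 100% = median nuclei count of all wells on the same plate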). Particulars: HUVEC TNFalpha-induced E-selectin immunofluorescence imaging, at 2 µM; inhibition: stronger effect = higher value; nuclei count: measured here: cell number, toxicity.
Assay [4] concerns the target Voltage-gated potassium channel subunit beta-2 (Rattus norvegicus) (UniProt P62483). Put plainly: KvBeta enzyme negative modulators, primary screen, biochemical, NADPH fluorescence (AID 622;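 active means fluorescence slope higher than the sample average by over 3 SD, cut at about -0.22 in these data, passing the limit was not always enough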;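 further: slope of raw intensity against log time taken from 70 to 1610 s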). Particulars: recombinant KvBeta, 4-cyanobenzaldehyde reduction, at 10 µM, stronger effect = higher value.
The target is the same in assay [5]. Put plainly: KvBeta positive modulators, primary screen, biochemical, NADPH fluorescence (AID 623).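 Further: fluorescence intensity change per second fitted from 20 to 320 s.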 Particulars: Recombinant KvBeta, NADPH fluorescence decrease slope, 10 min; at 10 µM; stronger effect = lower value.
Assay [6] addresses Muscarinic acetylcholine receptor M4 (Homo sapiens) (UniProt P08173). The assay is described as follows: compounds altering M4/GIRK thallium flux, either direction, primary screen, M4 allosteric agonist project, cell-based, HEK293 M4/GIRK, BTC-AM (AID 625;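 active means fluorescence slope after compound addition differing from the mean of all tested samples at 99.7% confidence, mostly higher but some lower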;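 further: thallium influx through GIRK channels coupled to M4 in HEK293 cells with BTC-AM dye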). The note with it: at 10 µM, actives lie on both sides. The procedure, abridged: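 Material: M4/GIRK1/GIRK2 stable HEK293 cell line. Medium: pH 7.3 thallium assay buffer. Dosing: single compound concentration, 10 µM final. Schedule: 1 h dye loading, 2 min kinetic read. Measured by: kinetic fluorescence with BTC-AM dye. Read-out: post-addition slope, 15–24 s, of baseline-normalized fluorescence. Benchmarks: carbachol and DMSO controls.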

Assay [7] in a line: inhibitors of Sendai virus-induced IRF3 signaling, primary screen, TLR/RLR signaling modifier project, cell-based, Sendai virus stimulus, luciferase, 10K MLSCN set (AID 602276;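 active means inhibition at or above 50% at 10 µM; inactive means inhibition below 50%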;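 further: firefly luciferase from ISG56 promoter only with Renilla not read in this screen; 0% = Sendai virus plus DMSO and 100% = medium plus DMSO without virus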). The note with it: HEK293 RL24 IRF3 luciferase reporter, at 10 µM, stronger effect = higher value. A general note: Reporter assays use an easily measured gene product as a stand-in for the process of interest.
A short description of assay [8]: inhibitors of poly I:C-induced TLR3 signaling, primary screen, cell-based, poly I:C stimulus, luciferase, 10K MLSCN set (AID 602277;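 active means inhibition of the reporter signal at or above 50%; inactive means inhibition below 50%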). Particulars: HEK293-TLR3 RL24 IRF3 luciferase reporter, at 10 µM, stronger effect = higher value.

Chain of Muscarinic acetylcholine receptor M4 (Homo sapiens) (P08173 whole entry, looked up): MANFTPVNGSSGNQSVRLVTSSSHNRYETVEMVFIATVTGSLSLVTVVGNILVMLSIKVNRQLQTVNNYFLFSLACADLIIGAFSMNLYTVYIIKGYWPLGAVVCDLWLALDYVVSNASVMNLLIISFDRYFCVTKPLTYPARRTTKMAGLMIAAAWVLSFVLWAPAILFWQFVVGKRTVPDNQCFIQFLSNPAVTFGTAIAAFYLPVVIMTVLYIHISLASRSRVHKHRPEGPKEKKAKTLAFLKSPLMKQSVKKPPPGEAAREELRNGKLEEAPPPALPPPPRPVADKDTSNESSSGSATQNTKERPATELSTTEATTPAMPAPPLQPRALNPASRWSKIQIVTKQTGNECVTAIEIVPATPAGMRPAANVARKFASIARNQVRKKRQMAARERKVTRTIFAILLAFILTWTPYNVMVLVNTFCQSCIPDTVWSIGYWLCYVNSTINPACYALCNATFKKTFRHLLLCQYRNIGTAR
Chain of Voltage-gated potassium channel subunit beta-2 (Rattus norvegicus) (P62483 whole entry, looked up): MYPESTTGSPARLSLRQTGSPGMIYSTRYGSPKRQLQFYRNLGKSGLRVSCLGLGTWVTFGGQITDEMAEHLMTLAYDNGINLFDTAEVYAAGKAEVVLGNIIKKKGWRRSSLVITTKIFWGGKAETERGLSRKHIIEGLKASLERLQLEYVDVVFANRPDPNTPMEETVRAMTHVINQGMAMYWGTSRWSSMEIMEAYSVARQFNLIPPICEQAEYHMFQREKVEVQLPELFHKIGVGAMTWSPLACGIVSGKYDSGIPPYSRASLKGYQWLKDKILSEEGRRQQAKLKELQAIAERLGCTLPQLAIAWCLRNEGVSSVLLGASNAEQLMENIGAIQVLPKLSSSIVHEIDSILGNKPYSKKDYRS

The inhibition is the relative decrease from the control value, in per cent. As to `Cc1cc(C)n2nc(C(=O)NCc3ccco3)nc2n1`, the cell count in assay [1] worked out at 389. Moreover, the inhibition in assay [1] is 1.4% (inactive); in assay [3], -3.3% (inactive); in assay [7] it was 10.5% (inactive); in assay [8], 10.8% (inactive). The inhibition of aggregation in assay [2] is 6.6% (inactive). For the same compound, the nuclei count in assay [2] is 103%; in assay [3], 109%. Moreover, the fluorescence slope is -0.582 (inactive) in assay [4] and 0.00618 (inactive) in assay [6]. In addition, in assay [5], the NADPH fluorescence slope was -4.1e-05 (inactive).

As to `O=S(=O)(NCC1CCCO1)c1cccc(C(F)(F)F)c1` (centres undefined), the cell count in assay [1] worked out at 611. Moreover, the inhibition in assay [1] was -4.8% (inactive); in assay [3], -51.8% (inactive); in assay [7] it was 1.55% (inactive); in assay [8], 12.2% (inactive). For the same compound, the inhibition of aggregation in assay [2] was -6.4% (inactive). Further, the nuclei count in assay [2] was 100%; in assay [3], 159%. Besides, the fluorescence slope was -0.568 (inactive) in assay [4] and 0.00471 (inactive) in assay [6]. The NADPH fluorescence slope in assay [5] was 4.6e-05 (inactive).

For the compound `Cc1cccc(Cn2c(=O)n(Cc3ccco3)c(=O)c3ccccc32)c1`, the cell count in assay [1] was 659. Further, the inhibition was 0.5% (inactive) in assay [1], -39% (inactive) in assay [3], 0.06% (inactive) in assay [7] and -5.18% (inactive) in assay [8]. For the same compound, the inhibition of aggregation in assay [2] is -10.9% (inactive). Further, the figures for the nuclei count in assay [2] and in assay [3] were 122% and 113%, respectively. The results for the fluorescence slope in assay [4] and in assay [6] were -0.608 (inactive) and 0.00404 (inactive), respectively. Moreover, the NADPH fluorescence slope in assay [5] is -3.9e-05 (inactive).

In the case of `CCOC(=O)c1ccccc1NC(=O)Cn1cnc2c(cnn2-c2ccc(OC)cc2)c1=O`, the cell count in assay [1] amounted to 705. The inhibition in assay [1] is -25.5% (inactive); in assay [3], -0.4% (inactive); in assay [7], 10.8% (inactive); in assay [8], 22.8% (inactive). For the same compound, the inhibition of aggregation in assay [2] was -6.3% (inactive). Besides, the nuclei count in assay [2] is 108%; in assay [3], 101%. Besides, the fluorescence slope in assay [4] is -0.237 (inactive); in assay [6], 0.0067 (inactive). Besides, in assay [5], the NADPH fluorescence slope was -4.6e-06 (inactive).

Regarding `NC1=NC(c2ccc(Br)cc2)n2c(nc3ccccc32)N1` (centres undefined), in assay [1], the cell count is 779. The inhibition in assay [1] was 4.8% (inactive); in assay [3], -44.9% (inactive); in assay [7], 17.6% (inactive); in assay [8] it was 25% (inactive). The inhibition of aggregation in assay [2] was -6.6% (inactive). In addition, the results for the nuclei count in assay [2] and in assay [3] were 105% and 106%, respectively. In addition, the fluorescence slope in assay [4] is -0.556 (inactive); in assay [6], 0.00498 (inactive). In assay [5], the NADPH fluorescence slope was -1.5e-06 (inactive).

As for `COCc1cc(C)nc(SCC(=O)Nc2cccc(C)c2C)c1C#N`, in assay [1], the cell count was 578. In addition, the inhibition in assay [1] is -25.9% (inactive); in assay [3], -62.6% (inactive); in assay [7], -2.58% (inactive); in assay [8], 38.1% (inactive). Also, the inhibition of aggregation in assay [2] is -17.5% (inactive). The figures for the nuclei count in assay [2] and in assay [3] were 98% and 107%, respectively. Further, the fluorescence slope is -0.432 (inactive) in assay [4] and 0.0109 (inactive) in assay [6]. Further, in assay [5], the NADPH fluorescence slope was 2.4e-05 (inactive).

With `Nc1nnc(SCC(=O)N2CCN(c3ccccc3)CC2)n1-c1ccccc1`, the cell count in assay [1] is 774. Further, the inhibition was -11.4% (inactive) in assay [1], -82% (inactive) in assay [3], 10.7% (inactive) in assay [7] and 21.1% (inactive) in assay [8]. Moreover, the inhibition of aggregation in assay [2] was 2% (inactive). Moreover, the nuclei count in assay [2] turned out to be 99.4%; in assay [3] it was 111%. For the same compound, the figures for the fluorescence slope in assay [4] and in assay [6] were -0.572 (inactive) and 0.00636 (inactive), respectively. For the same compound, the NADPH fluorescence slope in assay [5] is -3.7e-05 (inactive).

Take `CCc1cc2c(=O)c(-c3ccc4c(c3)OCCO4)coc2cc1OC(=O)c1ccco1`: the cell count in assay [1] worked out at 637. Moreover, the inhibition in assay [1] was -5.2% (inactive); in assay [3], -184% (inactive); in assay [7], -45.7% (inactive); in assay [8] it was -122% (inactive). For the same compound, the inhibition of aggregation in assay [2] is 4.7% (inactive). The figures for the nuclei count in assay [2] and in assay [3] were 92.8% and 105%, respectively. Moreover, the values for the fluorescence slope in assay [4] and in assay [6] were -0.554 (inactive) and 0.00495 (inactive), respectively. Also, in assay [5], the NADPH fluorescence slope is -4.2e-05 (inactive).

As for `COc1ccc(S(=O)(=O)N(C)c2ccc(C(=O)N3CCOCC3)cc2)cc1`, the cell count in assay [1] amounted to 321. Further, the inhibition in assay [1] is -2.9% (inactive); in assay [3], -106% (inactive); in assay [7], 14.9% (inactive); in assay [8], 16.7% (inactive). Also, in assay [2], the inhibition of aggregation was -6.7% (inactive). In addition, the nuclei count stood at 105% in assay [2] and 129% in assay [3]. In addition, the fluorescence slope in assay [4] was -0.515 (inactive); in assay [6] it was 0.00412 (inactive). In addition, in assay [5], the NADPH fluorescence slope is -0.000149 (inactive).

Consider `CCC(C)(C)NC(=O)C(OC(=O)c1ccco1)c1ccccc1OC` (centres undefined), for which the cell count in assay [1] stood at 610. The inhibition is -6.2% (inactive) in assay [1], -4.1% (inactive) in assay [3], 0.26% (inactive) in assay [7] and 8.58% (inactive) in assay [8]. The inhibition of aggregation in assay [2] was 11% (inactive). In addition, the results for the nuclei count in assay [2] and in assay [3] were 87.5% and 107%, respectively. Moreover, the values for the fluorescence slope in assay [4] and in assay [6] were -0.248 (inactive) and 0.00739 (inactive), respectively. Further, the NADPH fluorescence slope in assay [5] was 3.7e-06 (inactive).

On to `COc1cc(OC)c(C(=O)Nc2ncn[nH]2)cc1OC`, for which the cell count in assay [1] was 667. The inhibition is -1.1% (inactive) in assay [1], -95.9% (inactive) in assay [3], 17.7% (inactive) in assay [7] and 19.5% (inactive) in assay [8]. In addition, the inhibition of aggregation in assay [2] was -12% (inactive). Also, the results for the nuclei count in assay [2] and in assay [3] were 107% and 108%, respectively. In addition, the values for the fluorescence slope in assay [4] and in assay [6] were -0.537 (inactive) and 0.00435 (inactive), respectively. Moreover, in assay [5], the NADPH fluorescence slope is -0.000156 (inactive).

As for `COc1ccccc1C(=O)N1CCNC(=O)C1CC(=O)Nc1ccc(Cl)cc1` (centres undefined), the cell count in assay [1] is 469. The inhibition was 1.3% (inactive) in assay [1], -302% (inactive) in assay [3], 18.2% (inactive) in assay [7] and 28.3% (inactive) in assay [8]. The inhibition of aggregation in assay [2] was 9.7% (inactive). Moreover, the nuclei count came to 105% in assay [2] and 123% in assay [3]. The fluorescence slope in assay [4] was -0.565 (inactive); in assay [6], 0.00504 (inactive). For the same compound, in assay [5], the NADPH fluorescence slope was -2.7e-05 (inactive).

Turning to `O=c1cc(-c2ccccc2)[nH]c2nc3ccccc3n12`, the cell count in assay [1] stood at 302. Besides, the inhibition in assay [1] was -1.2% (inactive); in assay [3], -4.8% (inactive); in assay [7] it was 40.6% (inactive); in assay [8], 27% (inactive). In addition, the inhibition of aggregation in assay [2] was 15.1% (inactive). The nuclei count in assay [2] turned out to be 99.6%; in assay [3] it was 96.2%. The fluorescence slope was -0.422 (inactive) in assay [4] and 0.00541 (inactive) in assay [6]. Also, the NADPH fluorescence slope in assay [5] was 2.4e-05 (inactive).

On to `COc1cc2[nH]c(=O)n(CCC(=O)N3CCc4ccccc4C3)c(=O)c2cc1OC`, for which the cell count in assay [1] turned out to be 452. The inhibition was -20.3% (inactive) in assay [1], -83.3% (inactive) in assay [3], 14.4% (inactive) in assay [7] and -15.8% (inactive) in assay [8]. Besides, the inhibition of aggregation in assay [2] was 6.9% (inactive). Besides, the nuclei count worked out at 94.4% in assay [2] and 108% in assay [3]. Besides, the fluorescence slope in assay [4] was -0.15 (inactive); in assay [6], 0.00747 (inactive). The NADPH fluorescence slope in assay [5] is -9.5e-06 (inactive).
